Columns and labels:
Type in all cases: ADME, organism-based
[1] = Cmin in HIV infected virological failure patient plasma after 24 hrs; conditions: human, read-out: Cmin
Summary of the method: (§1)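 Plasma PK at steady state (≥1 month) in HIV patients on once-daily saquinavir 1,200 mg plus ritonavir 100 mg and two NRTIs. EDTA blood was drawn predose and at 2, 4, 6, 8, 12 and 24 h after supervised intake, or as a single 24 ± 0.5 h trough. Plasma was stored at −70°C and assayed by HPLC-UV at 215 nm (LLOQ 40 ng/ml). Parameters were noncompartmental, with the terminal slope from the 12–24 h points.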

[2] = organism: Homo sapiens; test: Ratio of Cmax in PBMC cellular compartment to plasma in HIV infected virological failure patient
Summary of the method: (§2)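 Steady-state study (≥1 month on once-daily saquinavir 1,200 mg + ritonavir 100 mg with two NRTIs). 24-h profile: blood drawn predose and at 2, 4, 6, 8, 12 and 24 h after supervised intake. Plasma was separated, and PBMC were isolated on a Ficoll gradient, weighed, and volume was taken as weight. Saquinavir was measured by HPLC-UV at 215 nm (LLOQ 40 ng/ml). Noncompartmental analysis was used, with terminal slope from the 12–24 h points. Ratio = intracellular/plasma.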

[3] = Elimination half life in PBMC cellular compartment of HIV infected patient after 24 hrs; conditions: human
Summary of the method: (§3)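 PBMC drug levels, same once-daily saquinavir/ritonavir 1,200/100 mg regimen at steady state, same sampling times. PBMC were isolated from EDTA blood diluted 1:1 in PBS (pH 7.4) by Ficoll density centrifugation and washed twice in PBS. Pellet volume was taken as equal to its weight. Pellets were frozen at −70°C and assayed by HPLC-UV at 215 nm. Analysis was noncompartmental, with the terminal phase from the 12–24 h points.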

[4] = AUC (0 to 24 hrs) in HIV infected patient plasma after 24 hrs; set-up: time < 24 hr; conditions: human; summary of the method: as §1
[5] = AUC (0 to 24 hrs) in HIV infected virological failure patient plasma; set-up: time < 24 hr; conditions: human; summary of the method: as §2
[6] = organism: Homo sapiens; test: Ratio of elimination half life in PBMC cellular compartment to plasma in HIV infected patient; summary of the method: as §2
[7] = Cmin in HIV infected patient plasma after 24 hrs; conditions: human, read-out: Cmin; summary of the method: as §1
[8] = Elimination half life in HIV infected patient plasma after 24 hrs; conditions: human; summary of the method: as §1
[9] = Elimination half life in PBMC cellular compartment of HIV infected virological failure patient after 24 hrs; conditions: human; summary of the method: as §3
[10] = organism: Homo sapiens; test: Ratio of Cmax in PBMC cellular compartment to plasma in HIV infected patient; summary of the method: as §2
[11] = organism: Homo sapiens; test: Ratio of elimination half life in PBMC cellular compartment to plasma in HIV infected virological failure patient; summary of the method: as §2
[12] = Elimination half life in HIV infected virological failure patient plasma after 24 hrs; conditions: human; summary of the method: as §1
[13] = AUC (0 to 24 hrs) in PBMC cellular compartment of HIV infected patient after 24 hrs; set-up: time < 24 hr; conditions: human; summary of the method: as §3
[14] = Ratio of Cmin in PBMC cellular compartment to plasma in HIV infected patient; conditions: human, read-out: Cmin_ratio
Summary of the method: (§4)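 Trough (Cmin) saquinavir was sampled at steady state on once-daily 1,200/100 mg saquinavir/ritonavir, either as the 24-h point of the full profile or as a single sample 24 ± 0.5 h postdose. Plasma and Ficoll-isolated PBMC (volume from weight) were assayed by HPLC-UV at 215 nm (LLOQ 40 ng/ml). Ratio = intracellular/plasma concentration.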

[15] = Ratio of AUC (0 to 24 hrs) in PBMC cellular compartment to plasma in HIV infected virological failure patient; conditions: human, read-out: AUC_ratio; summary of the method: as §2
[16] = Cmin in PBMC cellular compartment of HIV infected virological failure patient after 24 hrs; conditions: human, read-out: Cmin; summary of the method: as §3
[17] = Ratio of Cmin in PBMC cellular compartment to plasma in HIV infected virological failure patient; conditions: human, read-out: Cmin_ratio; summary of the method: as §4
[18] = AUC (0 to 24 hrs) in PBMC cellular compartment of HIV infected virological failure patient; set-up: time < 24 hr; conditions: human; summary of the method: as §3
[19] = Ratio of AUC (0 to 24 hrs) in PBMC cellular compartment to plasma in HIV infected patient; conditions: human, read-out: AUC_ratio; summary of the method: as §2
[20] = Cmax in HIV infected virological failure patient plasma after 24 hrs; conditions: human; summary of the method: as §1
[21] = Cmax in HIV infected patient plasma after 24 hrs; conditions: human; summary of the method: as §1
[22] = Cmax in PBMC cellular compartment of HIV infected virological failure patient after 24 hrs; conditions: human; summary of the method: as §3
[23] = in the assay text read “HIV infected patient” for “HIV infected virological failure patient”

concentration at 24 h [1]: 384 ng/mL
Cmax_ratio [2]: 4.46 (null)
half-life [3]: 12.5 h
AUC(0-t) at 24 h [4]: 34300 ng·h/mL
AUC(0-t) at 24 h [5]: 35300 ng·h/mL
t1/2_ratio [6]: 1.5
concentration at 24 h [7]: 431 ng/mL
half-life [8]: 8.25 h
half-life [9]: 10.9 h
Cmax_ratio [10]: 2.75 (null)
t1/2_ratio [11]: 1.5
half-life [12]: 8.51 h
AUC(0-t) at 24 h [13]: 99500 ng·h/mL
Kp [14]: 2.39
Kp [15]: 3.53
concentration at 24 h [16, 23]: 996 ng/mL
concentration at 24 h [16]: 1220 ng/mL
Kp [17]: 3.01
AUC(0-t) at 24 h [18]: 132000 ng·h/mL
Kp [19]: 2.75
Cmax [20]: 3320 ng/mL
Cmax [21]: 3670 ng/mL
Cmax [22]: 15200 ng/mL
Cmax [22, 23]: 10100 ng/mL
Structure (SMILES): CC(C)(C)NC(=O)[C@@H]1C[C@@H]2CCCC[C@@H]2CN1C[C@@H](O)[C@H](Cc1ccccc1)NC(=O)[C@H](CC(N)=O)NC(=O)c1ccc2ccccc2n1 [SAQUINAVIR]

Source: ChEMBL document CHEMBL1143814, “Clinical and pharmacokinetic data support once-daily low-dose boosted saquinavir (1,200 milligrams saquinavir with 100 milligrams ritonavir) in treatment-naive or limited protease inhibitor-experienced human immunodeficiency virus-infected patients” (Antimicrob Agents Chemother, 2007)
